Test results published in ChEMBL document CHEMBL1150199, “Preparation, characterization, and antiviral activity of microbial metabolites of stemodin” (J Nat Prod, 1991).
Converted amounts (≈) assume the structure as drawn. The source made the active and inactive calls. The rule behind the calls is not given here.

Key:
[1] = Cytotoxicity against african green monkey Vero cells after 66 hrs; format: cell-based; conditions: chlorocebus sabaeus
How it was run: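 Confluent Vero monolayers in DMEM with 10% calf serum received triplicate serial dilutions of DMSO-dissolved samples at 1–100 µg/ml, with higher levels where needed. The cytotoxic concentration is reported as CD50.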

[2] = system: Human alphaherpesvirus 1; experiment: Antiviral activity against HSV1 in african green monkey Vero cells assessed as reduction in number of plaques at 0.1 mg/ml after 66 hrs; format: functional; parameters: scale not given: the % may be the effect or the level left
How it was run: (§1)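 Vero cells seeded at 2 × 10^4 per 200 µl well in DMEM with 10% calf serum, grown to confluence at 37° under ~15% CO2. Medium replaced with compound dilutions in triplicate, each well inoculated with 30 PFU HSV-1. Incubated 66 h, then formaldehyde-fixed and crystal violet-stained. Plaque reduction was scored visually.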

[3] = system: Human alphaherpesvirus 1; experiment: Antiviral activity against HSV1 in african green monkey Vero cells assessed as reduction in number of plaques after 66 hrs; format: functional, organism-based
How it was run: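 Confluent Vero monolayers were seeded at 2 × 10^4 cells/well in DMEM with 10% calf serum. Samples were dissolved in DMSO, diluted in medium and added in triplicate at 100, 50, 20, 10, 5, 2 and 1 µg/ml, with 30 PFU HS-1 per well. Wells were incubated 66 h at 37° under ~15% CO2, then formaldehyde-fixed, crystal violet-stained and scored visually. The value is the lowest concentration giving the stated % plaque reduction.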

[4] = system: Human alphaherpesvirus 1; experiment: Antiviral activity against HSV1 in african green monkey Vero cells assessed as reduction in number of plaques at 0.005 mg/ml after 66 hrs; format: functional; parameters: scale not given: the % may be the effect or the level left; how it was run: as §1

Structure (SMILES)	CC50 at 66 h [1]	Activity [2]	Activity [3]	Activity [4]
CC1(C)C[C@H](O)C[C@@]2(C)[C@H]1C[C@@H](O)[C@H]1C[C@H]3C[C@]12CC[C@]3(C)O	200 µg/mL (≈ 620 µM)	33%		
C[C@@]1(CO)C[C@H](O)C[C@@]2(C)[C@H]1CC[C@H]1C[C@H]3C[C@]12CC[C@]3(C)O	200 µg/mL (≈ 620 µM)	67%		
CC1(C)C[C@H](O)C[C@@]2(C)[C@H]1C[C@H](O)[C@H]1C[C@H]3C[C@]12CC[C@]3(C)O	70 µg/mL (≈ 217 µM)		inactive	
C[C@@]1(CO)C[C@H](O)C[C@@]2(C)[C@H]1CC[C@@]1(O)C[C@H]3C[C@]12CC[C@]3(C)O	660 µg/mL (≈ 1950 µM)		inactive	
C[C@@]1(CO)[C@H](O)CC[C@@]2(C)[C@H]1CC[C@H]1C[C@@H]3C[C@@]12CC[C@]3(O)CO [APHIDICOLIN]	200 µg/mL (≈ 591 µM)			100%
CC1(C)C[C@H](O)C[C@@]2(C)[C@H]1CC[C@H]1C[C@H]3C[C@]12CC[C@]3(C)O [STEMODIN]	40 µg/mL (≈ 131 µM)			
C[C@@]1(CO)C[C@H](O)C[C@@]2(C)[C@H]1CC[C@H]1C[C@H]3[C@H](O)[C@]12CC[C@]3(C)O	70 µg/mL (≈ 207 µM)		inactive	
CC1(C)C[C@H](O)C[C@@]2(C)[C@H]1C[C@H](O)[C@@]1(O)C[C@H]3C[C@@]21CC[C@]3(C)O	40 µg/mL (≈ 118 µM)		inactive	
C[C@]1(CO)C[C@H](O)C[C@@]2(C)[C@H]1CC[C@H]1C[C@H]3C[C@]12CC[C@]3(C)O	> 399 µg/mL			
C[C@]1(CO)C[C@H](O)C[C@@]2(C)[C@H]1CC[C@H]1C[C@H]3C[C@]12CC[C@@]3(O)CO	> 399 µg/mL			
CC1(C)C[C@H](O)C[C@@]2(C)[C@H]1CC[C@H]1C[C@@]3(O)C[C@]12CC[C@]3(C)O	150 µg/mL (≈ 465 µM)	27%		
CC1(C)C[C@H](O)C[C@@]2(C)[C@H]1CC[C@@]1(O)C[C@H]3C[C@]12CC[C@]3(C)O	300 µg/mL (≈ 930 µM)	93%		
